According to ChEMBL document CHEMBL3044971, “Dialkoxybenzene and dialkoxyallylbenzene feeding and oviposition deterrents against the cabbage looper, Trichoplusia ni: potential insect behavior control agents” (J Agric Food Chem, 2010):

What was measured:
Trichoplusia ni [1] = assay: Oviposition deterrent activity against adult female Trichoplusia ni (cabbage looper) moths introduced along with male moths into oviposition cage containing compound pretreated cabbage leaves assessed as eggs laying on the leaf disks at 0.25% after 48 hr; format: functional
Procedure, shortened: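 Choice test: one male and one female moth were caged with a control and a treated cabbage leaf (~100-110 cm²). Each side was sprayed with 0.5 mL MeOH or methanolic test solution at 0.25%. Values are mean ± SE, N = 35-40.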

Trichoplusia ni [2] = assay: Feeding deterrent activity against freshly molted third-instar larval stage of Trichoplusia ni (cabbage looper) in compound pretreated cabbage leaves after 3 to 5 hr by leaf disk choice bioassay; format: functional, organism-based
Procedure, shortened: (§1)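 Leaf-disk choice test on greenhouse cabbage (Stonehead) leaves from 5-6-week plants. Freshly molted third-instar T. ni from a diet-reared colony (>50 generations) were starved 4-5 h. One disk had 10 μL test solution painted on each side, the other carrier solvent only. There were 25 larvae per treatment. Run ended at ~50% control disk eaten (3-5 h). Deterrence = (C−T)/(C+T)×100 from consumed areas.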

Trichoplusia ni [3] = conditions: in vivo, 24 h
Trichoplusia ni [4] = assay: Feeding deterrent activity against freshly molted third-instar larval stage of Trichoplusia ni (cabbage looper) in compound pretreated cabbage leaves at 50 ug/cm2 after 3 to 5 hr by leaf disk choice bioassay; format: functional; procedure, shortened: as §1

Compound	Activity (Trichoplusia ni [1])	DC50 (Trichoplusia ni [2])	mortality (Trichoplusia ni [3])	Activity (Trichoplusia ni [4])
C=CCc1cc(OCC)ccc1OCCC(C)C	20%	15 microg/cm2	27%	83%
C=CCc1cccc(OCC)c1OCC	31%	20 microg/cm2	27%	100%
CCCOc1ccc2c(c1)CC(C)O2 (stereo not given)	-12%	16 microg/cm2	1%	100%
C=CCc1cc(OCC)ccc1OCCC	21%	33 microg/cm2	17%	65%
C=CCc1cccc(OCCC(C)C)c1O	7%	20.6 microg/cm2	17%	100%
C=CCc1cc(OCCCC)ccc1OC	37%	19 microg/cm2	17%	68%
C=CCc1cc(OCCC)ccc1O	51%	57 microg/cm2	3.3%	51%
C=CCc1cc(OC)ccc1OCCC(C)C	20%	15 microg/cm2	27%	83%
CC(C)CCOc1ccc2c(c1)CC(C)O2 (stereo not given)	-12%	16 microg/cm2	1%	100%
C=CCc1cc(OCCC)ccc1OCC	64%	22 microg/cm2	3.3%	66%
C=CCc1cccc(OCCC)c1OCCC			47%	31%
C=CCc1cc(OCC)ccc1OCC	64%	22 microg/cm2	3.3%	66%
C=CCc1c(OC)cccc1OCCC	17%	14 microg/cm2		100%
C=CCc1cc(OCCC)ccc1OCCC	21%	33 microg/cm2	17%	65%
C=CCc1cc(OC)ccc1OC	14%	20 microg/cm2	17%	80%
C=CCc1ccc(O)c(OC)c1 [EUGENOL]		56 microg/cm2	30%	44%
C=CCOc1ccc(OCCC(C)C)cc1CC=C				29%
C=CCc1cc(OCC)ccc1OC	37%	19 microg/cm2	17%	68%
C=CCc1cccc(OCCC(C)C)c1OCCC			47%	31%
C=CCc1cccc(OC)c1OCCC(C)C			7%	22%
C=CCc1cccc(OCCC(C)C)c1OC	32%	15.5 microg/cm2	17%	100%
C=CCOc1ccc(OCCCC)cc1CC=C				29%
C=CCc1cccc(OCCC)c1OCCCC			1%	6%
C=CCOc1c(CC=C)cccc1OCCCC			7%	22%
C=CCc1cc(OCCCC)ccc1O	51%	57 microg/cm2	3.3%	51%

Compound	Activity (Trichoplusia ni [1])	DC50 (Trichoplusia ni [2])	mortality (Trichoplusia ni [3])	Activity (Trichoplusia ni [4])
CCCOc1cccc(OCCC(C)C)c1 [3-PROPOXY-1-ISOPENTOXYBENZENE]	9%	17 microg/cm2	10%	97%
C=CCOc1ccccc1OCCCC [1-allyloxy-2-butoxybenzene]	35%	17 microg/cm2	19%	92%
C=CCc1ccc(OCCC)c(OC)c1 [PROPYLEUGENOL]	29%	19 microg/cm2	37%	84%
CCCOc1ccc(OCC)cc1 [4-ETHOXY-1-PROPOXYBENZENE]	10%	33.3 microg/cm2	17%	100%
CCN(CC)C(=O)c1cccc(C)c1 [DIETHYLTOLUAMIDE]	23%	47 microg/cm2	7%	60%
COc1ccc2c(c1)CC(C)O2 (stereo not given)	-12%	16 microg/cm2	1%	100%
C=CCc1cccc(OCCC)c1OCC	31%	20 microg/cm2	27%	100%
C=CCc1cc(OCCC(C)C)ccc1OC	37%	19 microg/cm2	17%	68%
C=CCc1ccc(OCCC(C)C)c(OC)c1 [ISOPENTYLEUGENOL]	9%	25 microg/cm2	28%	86%
C=CCc1cccc(OCC)c1OCCC(C)C			7%	22%
C=CCc1cccc(OCC)c1OC	32%	15.5 microg/cm2	17%	100%
C=CCc1cccc(OC)c1OCCCC			1%	6%
C=CCc1cc(OCC)ccc1O	51%	57 microg/cm2	3.3%	51%
CCCCOc1ccccc1OCCC [1-propoxy-2-butoxybenzene]	37%	21 microg/cm2	19%	98%
C=CCc1cccc(OCCCC)c1OC	32%	15.5 microg/cm2	17%	100%
C=CCc1ccc(OCCCC)c(OC)c1 [N-BUTYLEUGENOL]	34%	12 microg/cm2	15%	92%
C=CCc1cccc(OCCCC)c1OCC	31%	20 microg/cm2	27%	100%
C=CCc1cccc(OCCC(C)C)c1OCCCC			1%	6%
C=CCOc1ccc(OCCC)cc1CC=C				29%
C=CCc1cc(OCCC)ccc1OCCCC	-14%			23%
C=CCc1cccc(OCCC)c1OC	32%	15.5 microg/cm2	17%	100%
C=CCc1ccc(OCC)c(OC)c1 [ETHYLEUGENOL]	18%	50 microg/cm2	35%	51%
C=CCc1cc(OCCC(C)C)ccc1O	51%	57 microg/cm2	3.3%	51%
C=CCc1cccc(OCC)c1OCCCC			1%	6%
C=CCc1cc(OC)ccc1OCC	64%	22 microg/cm2	3.3%	66%

Compound	Activity (Trichoplusia ni [1])	DC50 (Trichoplusia ni [2])	mortality (Trichoplusia ni [3])	Activity (Trichoplusia ni [4])
C=CCc1cccc(OCCCC)c1OCCC			47%	31%
C=CCOc1c(CC=C)cccc1OC			7%	22%
C=CCOc1ccc(OCC)cc1CC=C				29%
C=CCOc1c(CC=C)cccc1OCCC			7%	22%
C=CCc1cccc(OCCCC)c1OCCCC			1%	6%
C=CCc1ccc(OC)c(OC)c1 [METHYLEUGENOL]	-22%	26 microg/cm2		64%
C=CCc1cc(OCCCC)ccc1OCCCC	-14%			23%
C=CCc1cc(OC)ccc1OCCCC	-14%			23%
C=CCOc1cccc(O)c1 [3-(ALLYLOXY)PHENOL]	5%			36%
C=CCOc1ccc(OCC)cc1 [1-allyloxy-4-ethoxybenzene]	17%	30 microg/cm2		73%
C=CCOc1cccc(OCCC(C)C)c1	10%			
C=CCOc1ccccc1OCCC(C)C	26%			
C=CCc1cccc(OCCC(C)C)c1OCCC(C)C			7%	22%
C=CCc1cccc(OC)c1OCCC			47%	31%
C=CCOc1ccc(OC)cc1CC=C				29%
C=CCOc1c(CC=C)cccc1OCCC(C)C			7%	22%
C=CCc1cccc(OCCCC)c1OCCC(C)C			7%	22%
C=CCOc1c(CC=C)cccc1OCC			7%	22%
C=CCc1cccc(OCC)c1OCCC			47%	31%
C=CCOc1ccc(OCCC)cc1 [1-allyloxy-4-propoxybenzene]	21%	0.5 microg/cm2		100%
C=CCc1cc(OCCC(C)C)ccc1OCCCC	-14%			23%
C=CCOc1ccc(OCCC(C)C)cc1 [1-allyloxy-4-isopentoxybenzene]	-25%			
C=CCc1cc(OCC)ccc1OCCCC	-14%			23%
C=CCc1cccc(OCCC)c1OCCC(C)C			7%	22%
